From ChEMBL document CHEMBL1153887, “Cyclocondensation reaction of heterocyclic carbonyl compounds. Part XIII: synthesis and cytotoxic activity of some 3,7-diaryl-5-(3,4,5-trimethoxyphenyl)pyrazolo[4,3-e][1,2,4]triazines” (Eur J Med Chem, 2009)

Test system: CCRF-CEM
Test: Cytotoxicity against human CEM cells after 72 hrs by MTT assay
Format: cell-based
Conditions: not given

| SMILES | IC50 [µM] |
| --- | --- |
| COc1ccc(-n2nc(-c3cc(OC)c(OC)c(OC)c3)c3nc(-c4cc(OC)c(OC)c(OC)c4)nnc32)cc1 | 36.9 |
| COc1ccc(N/N=C(\c2cc(OC)c(OC)c(OC)c2)c2nc(-c3cc(OC)c(OC)c(OC)c3)n[nH]c2=O)cc1 | 5.71 |
| COc1cccc(N/N=C(\c2cc(OC)c(OC)c(OC)c2)c2nc(-c3cc(OC)c(OC)c(OC)c3)n[nH]c2=O)c1 | 7.83 |
| COc1cccc(-n2nc(-c3cc(OC)c(OC)c(OC)c3)c3nc(-c4cc(OC)c(OC)c(OC)c4)nnc32)c1 | 48.3 |
| COc1cc(/C(=N\Nc2ccc(Cl)cc2)c2nc(-c3ccc(Cl)cc3)n[nH]c2=O)cc(OC)c1OC | 7.67 |
| COc1cc(-c2nn(-c3ccccc3)c3nnc(-c4ccccc4)nc23)cc(OC)c1OC | 109 |
| COc1ccc(-n2nc(-c3cc(OC)c(OC)c(OC)c3)c3nc(-c4ccccc4)nnc32)cc1 | 117 |
| COc1ccc(-c2nnc3c(n2)c(-c2cc(OC)c(OC)c(OC)c2)nn3-c2cccc(OC)c2)cc1 | 54.5 |
| COc1ccc(-c2nnc3c(n2)c(-c2cc(OC)c(OC)c(OC)c2)nn3-c2ccc(OC)cc2)cc1 | 124 |
| COc1cccc(N/N=C(\c2cc(OC)c(OC)c(OC)c2)c2nc(-c3ccccc3)n[nH]c2=O)c1 | 8.6 |

Test system: CCRF-CEM
Test: Cytotoxicity against human daunorubicin-resistant CEM cells after 72 hrs by MTT assay
Format: cell-based
Conditions: not given
Summary of the method: (§1)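 Cells seeded at 2500–30,000 cells/well and left 24 h at 37 °C, 5% CO₂, then fourfold dilution series in duplicate for 72 h. MTT for 4 h, formazan dissolved in 10% SDS (pH 5.5), OD read at 540 nm against controls. Mean of three independent experiments.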

| SMILES | IC50 [µM] |
| --- | --- |
| COc1ccc(-n2nc(-c3cc(OC)c(OC)c(OC)c3)c3nc(-c4cc(OC)c(OC)c(OC)c4)nnc32)cc1 | 118 |
| COc1ccc(N/N=C(\c2cc(OC)c(OC)c(OC)c2)c2nc(-c3cc(OC)c(OC)c(OC)c3)n[nH]c2=O)cc1 | 34.6 |
| COc1cccc(N/N=C(\c2cc(OC)c(OC)c(OC)c2)c2nc(-c3cc(OC)c(OC)c(OC)c3)n[nH]c2=O)c1 | 140 |
| COc1cccc(-n2nc(-c3cc(OC)c(OC)c(OC)c3)c3nc(-c4cc(OC)c(OC)c(OC)c4)nnc32)c1 | 109 |
| COc1cc(/C(=N\Nc2ccc(Cl)cc2)c2nc(-c3ccc(Cl)cc3)n[nH]c2=O)cc(OC)c1OC | 37.7 |
| COc1cc(-c2nn(-c3ccccc3)c3nnc(-c4ccccc4)nc23)cc(OC)c1OC | 108 |
| COc1ccc(-n2nc(-c3cc(OC)c(OC)c(OC)c3)c3nc(-c4ccccc4)nnc32)cc1 | 100 |
| COc1ccc(-c2nnc3c(n2)c(-c2cc(OC)c(OC)c(OC)c2)nn3-c2cccc(OC)c2)cc1 | 184 |
| COc1ccc(-c2nnc3c(n2)c(-c2cc(OC)c(OC)c(OC)c2)nn3-c2ccc(OC)cc2)cc1 | 118 |
| COc1cccc(N/N=C(\c2cc(OC)c(OC)c(OC)c2)c2nc(-c3ccccc3)n[nH]c2=O)c1 | 19.3 |

Test system: K562
Test: Cytotoxicity against human K562 cells after 72 hrs by MTT assay
Format: functional, cell-based
Conditions: K562, 72 h

| SMILES | IC50 [µM] |
| --- | --- |
| COc1ccc(-n2nc(-c3cc(OC)c(OC)c(OC)c3)c3nc(-c4cc(OC)c(OC)c(OC)c4)nnc32)cc1 | 66.2 |
| COc1ccc(N/N=C(\c2cc(OC)c(OC)c(OC)c2)c2nc(-c3cc(OC)c(OC)c(OC)c3)n[nH]c2=O)cc1 | 18.7 |
| COc1cccc(N/N=C(\c2cc(OC)c(OC)c(OC)c2)c2nc(-c3cc(OC)c(OC)c(OC)c3)n[nH]c2=O)c1 | 112 |
| COc1cccc(-n2nc(-c3cc(OC)c(OC)c(OC)c3)c3nc(-c4cc(OC)c(OC)c(OC)c4)nnc32)c1 | 164 |
| COc1cc(/C(=N\Nc2ccc(Cl)cc2)c2nc(-c3ccc(Cl)cc3)n[nH]c2=O)cc(OC)c1OC | 10.2 |
| COc1cc(-c2nn(-c3ccccc3)c3nnc(-c4ccccc4)nc23)cc(OC)c1OC | 169 |
| COc1ccc(-n2nc(-c3cc(OC)c(OC)c(OC)c3)c3nc(-c4ccccc4)nnc32)cc1 | 84.4 |
| COc1ccc(-c2nnc3c(n2)c(-c2cc(OC)c(OC)c(OC)c2)nn3-c2cccc(OC)c2)cc1 | 115 |
| COc1ccc(-c2nnc3c(n2)c(-c2cc(OC)c(OC)c(OC)c2)nn3-c2ccc(OC)cc2)cc1 | 186 |
| COc1cccc(N/N=C(\c2cc(OC)c(OC)c(OC)c2)c2nc(-c3ccccc3)n[nH]c2=O)c1 | 12.7 |

Test system: K562
Test: Cytotoxicity against human paclitaxel-resistant K562 cells after 72 hrs by MTT assay
Format: functional, cell-based
Conditions: K562, 72 h
Summary of the method: as §1

| SMILES | IC50 [µM] |
| --- | --- |
| COc1ccc(-n2nc(-c3cc(OC)c(OC)c(OC)c3)c3nc(-c4cc(OC)c(OC)c(OC)c4)nnc32)cc1 | 161 |
| COc1ccc(N/N=C(\c2cc(OC)c(OC)c(OC)c2)c2nc(-c3cc(OC)c(OC)c(OC)c3)n[nH]c2=O)cc1 | 8.91 |
| COc1cccc(N/N=C(\c2cc(OC)c(OC)c(OC)c2)c2nc(-c3cc(OC)c(OC)c(OC)c3)n[nH]c2=O)c1 | 22.1 |
| COc1cccc(-n2nc(-c3cc(OC)c(OC)c(OC)c3)c3nc(-c4cc(OC)c(OC)c(OC)c4)nnc32)c1 | 141 |
| COc1cc(/C(=N\Nc2ccc(Cl)cc2)c2nc(-c3ccc(Cl)cc3)n[nH]c2=O)cc(OC)c1OC | 12.5 |
| COc1cc(-c2nn(-c3ccccc3)c3nnc(-c4ccccc4)nc23)cc(OC)c1OC | 216 |
| COc1ccc(-n2nc(-c3cc(OC)c(OC)c(OC)c3)c3nc(-c4ccccc4)nnc32)cc1 | 150 |
| COc1ccc(-c2nnc3c(n2)c(-c2cc(OC)c(OC)c(OC)c2)nn3-c2cccc(OC)c2)cc1 | 174 |
| COc1ccc(-c2nnc3c(n2)c(-c2cc(OC)c(OC)c(OC)c2)nn3-c2ccc(OC)cc2)cc1 | 229 |
| COc1cccc(N/N=C(\c2cc(OC)c(OC)c(OC)c2)c2nc(-c3ccccc3)n[nH]c2=O)c1 | 13.7 |

Test system: A549
Test: Cytotoxicity against human A549 cells after 72 hrs by MTT assay
Format: functional, cell-based
Conditions: A549, 72 h

| SMILES | IC50 [µM] |
| --- | --- |
| COc1ccc(-n2nc(-c3cc(OC)c(OC)c(OC)c3)c3nc(-c4cc(OC)c(OC)c(OC)c4)nnc32)cc1 | 75.6 |
| COc1ccc(N/N=C(\c2cc(OC)c(OC)c(OC)c2)c2nc(-c3cc(OC)c(OC)c(OC)c3)n[nH]c2=O)cc1 | 3.39 |
| COc1cccc(N/N=C(\c2cc(OC)c(OC)c(OC)c2)c2nc(-c3cc(OC)c(OC)c(OC)c3)n[nH]c2=O)c1 | 3.38 |
| COc1cccc(-n2nc(-c3cc(OC)c(OC)c(OC)c3)c3nc(-c4cc(OC)c(OC)c(OC)c4)nnc32)c1 | 163 |
| COc1cc(/C(=N\Nc2ccc(Cl)cc2)c2nc(-c3ccc(Cl)cc3)n[nH]c2=O)cc(OC)c1OC | 3.81 |
| COc1cc(-c2nn(-c3ccccc3)c3nnc(-c4ccccc4)nc23)cc(OC)c1OC | 86.6 |
| COc1ccc(-n2nc(-c3cc(OC)c(OC)c(OC)c3)c3nc(-c4ccccc4)nnc32)cc1 | 39 |
| COc1ccc(-c2nnc3c(n2)c(-c2cc(OC)c(OC)c(OC)c2)nn3-c2cccc(OC)c2)cc1 | 124 |
| COc1ccc(-c2nnc3c(n2)c(-c2cc(OC)c(OC)c(OC)c2)nn3-c2ccc(OC)cc2)cc1 | 113 |
| COc1cccc(N/N=C(\c2cc(OC)c(OC)c(OC)c2)c2nc(-c3ccccc3)n[nH]c2=O)c1 | 8.3 |
